Experiment [1] in a line: Cytotoxicity against human HeLaS3 cells after 48 hrs by […] assay. The experiment is classed as functional, cell-based. The following applies: HeLa S3, 48 h. The method in brief:
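HeLa S₃ cells seeded at 3 × 10³ cells/well and incubated overnight, then exposed to a range of compound concentrations for 48 h. WST-8 reagent added for 2 h and absorbance read at 450 nm. Viability (% control) = (sample absorbance − blank) / (0 µM well absorbance) × 100.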

A short description of experiment [2]: Cytotoxicity against human HeLaS3 cells after 48 hrs by […] assay relative to glaziovianin A. The format is functional, HeLa S3.
The nature of experiment [3]: Cell cycle arrest in human HeLaS3 cells assessed as accumulation at M phase at 1 uM after 18 hrs by flow cytometry. The experiment is classed as functional, cell-based. The following applies: HeLa S3. A digest of the protocol:
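HeLa S3 cells exposed 18 h to 1 μM compound, DMSO as vehicle control. Cells then fixed in cold (−20 °C) 70% EtOH (v/v), stained with propidium iodide. DNA content distribution obtained from total fluorescence intensities by quantitative flow cytometry.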
(A flow cytometer gives signals particle by particle.)

Experiment [4] is described as follows: Cell cycle arrest in human HeLaS3 cells assessed as abnormal spindle structures with unaligned chromosomes at 1 uM after 18 hrs. The format is functional, cell-based. As to conditions: HeLa S3. A digest of the protocol: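 HeLa S₃ cells given 1 µM compound or DMSO for 18 h. Microtubules immunostained with anti-α-tubulin antibody (DM1A) and chromosomes stained with Hoechst 33258. Spindle structures and chromosome alignment assessed by fluorescence microscopy.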

The source made the active and inactive calls. The calls are words filed in the database; no cut-off is given here.

As usually defined, the IC50 is the concentration at which inhibition is half-maximal. Higher therefore signals lower potency. In experiment [1], `COc1cc2c(=O)c(-c3cc(OC)c4c(c3OC)OCO4)coc2cc1O` came in with an IC50 of more than 100 µM.

Consider `COc1cc2occ(-c3cc(OC)c(OC)c(OC)c3OC)c(=O)c2cc1OC`, for which the Ratio in experiment [2] is on record as 0.027. Moreover, the IC50 in experiment [1] was 22 µM.

On to `COc1cc2c(=O)c(-c3cc(OC)c4c(c3OC)OCO4)coc2cc1OCc1ccccc1`, for which the Ratio in experiment [2] is given as 0.79. This compound yielded a half-maximal inhibitory concentration (IC50) in experiment [1] of 0.75 µM.

Take `C#CCOc1cc2occ(-c3cc(OC)c4c(c3OC)OCO4)c(=O)c2cc1OC`: the Ratio in experiment [2] is listed as 0.8. In experiment [1], this compound had an IC50 of 0.74 µM.

Compound `COc1cc2c(=O)c(-c3cc(OC)c4c(c3OC)OCO4)coc2cc1OC1CCCCO1` (stereo not drawn) showed an IC50 in experiment [1] of more than 100 µM.

In turn, `COc1cc(-c2coc3cc(OC)c(OC)c(OC)c3c2=O)c(OC)c2c1OCO2` yielded an IC50 in experiment [1] of more than 100 µM.

With `COc1cc2occ(-c3cc(OC)c4c(c3OC)OCO4)c(=O)c2cc1OC` [GLAZIOVIANIN A], the outcome in experiment [3] was Active. In addition, it took 0.59 µM to reach half-maximal inhibition in experiment [1] (IC50).

Consider `COc1cc2occ(-c3cc(OC)c4c(c3OC)OC(C)(C)O4)c(=O)c2cc1OC`, for which the concentration for half-maximal inhibition (IC50) in experiment [1] is more than 100 µM.

`C=CCOc1cc2occ(-c3cc(OC)c4c(c3OC)OCO4)c(=O)c2cc1OC`: the result in experiment [3] and in experiment [4] was Active. Moreover, in experiment [2], the Ratio was found to be 3.1. The IC50 in experiment [1] came out at 0.19 µM.

With `COc1cc2occ(-c3ccc4c(c3)OCO4)c(=O)c2cc1OC`, the Ratio in experiment [2] is listed as 0.01. In experiment [1], this compound showed an IC50 of 56.2 µM.

These data come from ChEMBL document CHEMBL1221375, “Structure-activity relationship study of glaziovianin A against cell cycle progression and spindle formation of HeLa S3 cells” (Bioorg Med Chem Lett, 2010).
